Consider 6 compounds from ChEMBL document CHEMBL4028846, “Insights on the Interaction between Transthyretin and Aβ in Solution. A Saturation Transfer Difference (STD) NMR Analysis of the Role of Iododiflunisal” (J Med Chem, 2017).

The source made the active and inactive calls. No cut-off for these calls is given here.

For assay [1], the target named is T1, Transthyretin (Homo sapiens, UniProt P02766). As to the kind of experiment: Binding affinity to recombinant human transthyretin expressed in Escherichia coli BL21 at 1:20 to 1:50 […] molar ratio by STD-NMR spectroscopic method. The method, boiled down: (§1)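 Human recombinant WT TTR expressed in E. coli, purified by ion exchange then preparative gel electrophoresis. Protein 20−50 μM in PBS pH 6.0, […] 1:20 to 1:50, 298−313 K, optimized per case. On-resonance at aliphatic region (δ −0.2 to 0.16 ppm), off-resonance δ 100 ppm. Saturation by 20 ms PC9 pulse train, 2 s total, 600 MHz.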

The target in assay [2] is T1, Transthyretin. As to the kind of experiment: Binding affinity to recombinant human transthyretin expressed in Escherichia coli BL21 by STD-NMR spectroscopic method. The method, boiled down: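 Human recombinant WT TTR expressed in E. coli, purified by ion exchange then preparative gel electrophoresis. On-resonance at aliphatic region (δ −0.2 to 0.16 ppm), off-resonance δ 100 ppm. Saturation by 20 ms PC9 pulse train, 2 s total, 600 MHz.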

Assay [3] has as its target T1, Transthyretin. The experiment in a line: Binding affinity to recombinant human transthyretin expressed in Escherichia coli BL21 at 1:50 protein to ligand molar ratio by STD-NMR spectroscopic method. Summed up:
as §1

In assay [4] the target is T1, Transthyretin. The experiment in a line: Binding affinity to recombinant human transthyretin expressed in Escherichia coli BL21 at 1:45 protein to ligand molar ratio in presence of IDIF by STD-NMR spectroscopic method.
Assay [5] addresses T1, Transthyretin. The experiment in a line: Binding affinity to recombinant human transthyretin expressed in Escherichia coli BL21 at 1:45 protein to ligand molar ratio by STD-NMR spectroscopic method. Summed up: as §1
The target in assay [6] is T1, Transthyretin. As to the kind of experiment: Binding affinity to recombinant human transthyretin expressed in Escherichia coli BL21 at 1:45 protein to ligand molar ratio in presence of EGCG by STD-NMR spectroscopic method.
The target in assay [7] is T1, Transthyretin. As to the kind of experiment: Binding affinity to recombinant human transthyretin expressed in Escherichia coli BL21 at 1:4 protein to ligand molar ratio in presence of EGCG by STD-NMR spectroscopic method.

As for `CN(C)C[C@H](O)[C@@H](O)[C@H](O)[C@H](O)CO.O=C(O)c1cc(-c2ccc(F)cc2F)ccc1O`, in assay [1], the result was Active.

With `C[C@H](NC(=O)[C@@H](N)CC(=O)O)C(=O)N[C@@H](CCC(=O)O)C(=O)N[C@@H](Cc1ccccc1)C(=O)N[C@@H](CCCNC(=N)N)C(=O)N[C@@H](Cc1cnc[nH]1)C(=O)N[C@@H](CC(=O)O)C(=O)N[C@@H](CO)C(=O)NCC(=O)N[C@@H](Cc1ccc(O)cc1)C(=O)N[C@@H](CCC(=O)O)C(=O)O`, the outcome in assay [1] was inactive. `O=C(O[C@@H]1Cc2c(O)cc(O)cc2O[C@@H]1c1cc(O)c(O)c(O)c1)c1cc(O)c(O)c(O)c1` [EPIGALOCATECHIN GALLATE]: the dissociation constant Kd in assay [2] was 400 nM. Also, the outcome in assay [3] was Active.

With H-YEVHHQKLVFF-OH, the result in assay [1] was inactive. `CC(C)C[C@H](NC(=O)[C@H](CCCCN)NC(=O)[C@H](CCC(N)=O)NC(=O)[C@H](Cc1cnc[nH]1)NC(=O)[C@H](Cc1cnc[nH]1)NC(=O)[C@@H](N)C(C)C)C(=O)N[C@H](C(=O)N[C@@H](Cc1ccccc1)C(=O)N[C@@H](Cc1ccccc1)C(=O)N[C@@H](C)C(=O)N[C@@H](CCC(=O)O)C(=O)N[C@@H](CC(=O)O)C(=O)N[C@H](C(=O)NCC(=O)N[C@@H](CO)C(=O)N[C@@H](CC(N)=O)C(=O)N[C@@H](CCCCN)C(=O)O)C(C)C)C(C)C`: the outcome in assay [4] and in assay [5] was Active. Further, the outcome in assay [6] was inactive.

Consider `CN(C)C[C@H](O)[C@@H](O)[C@H](O)[C@H](O)CO.O=C(O)c1cc(-c2ccc(F)cc2F)cc(I)c1O`, for which the result in assay [7] and in assay [1] was Active.

As a reminder, the Kd is a measure of binding affinity in units of concentration.
